Test results as given in ChEMBL document CHEMBL5370587, “Fungal Anthraquinone Photoantimicrobials Challenge the Dogma of Cationic Photosensitizers” (J Nat Prod, 2023).

Columns and labels:
A549 [1] = experiment: Phototoxicity against human A549 cells assessed as reduction in cell growth preincubated with compound for 24 hrs followed by blue light irradiation at 468 nm for 7 mins 30 sec and measured after 48 hrs by SRB assay; type: functional, cell-based; conditions: A549, light or radiation study
How it was run: (§1)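 Cells (A549 2000, AGS 2500, T24 1500 per well) seeded in Opti-MEM with 2.4% FCS. After 24 h, treated with 25.0−0.3 μM (six levels). After another 24 h, medium was replaced and cells got blue light (468±27 nm, 9.3 J/cm²). Held 48 h at 37 °C, 5% CO2, then TCA-fixed and SRB-stained, read at 540 nm. EC50 from variable-slope fit with 95% CI.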

A549 [2] = experiment: Phototoxicity against human A549 cells assessed as reduction in cell growth preincubated with compound for 24 hrs followed by green light irradiation at 519 nm for 22 mins 23 sec and measured after 48 hrs by SRB assay; type: functional, cell-based; conditions: A549, light or radiation study
How it was run: (§2)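 Cells (A549 2000, AGS 2500, T24 1500 per well) seeded in Opti-MEM with 2.4% FCS and dosed 24 h later at six concentrations, 25.0−0.3 μM. After a further 24 h, fresh medium was added and cells got green light (519±33 nm, 30.0 J/cm²). Then 48 h at 37 °C, 5% CO2. Read-out by TCA fixation, SRB stain and absorbance at 540 nm. EC50 from Hill fit with 95% CI.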

A549 [3] = experiment: Phototoxicity against human A549 cells assessed as reduction in cell growth preincubated with compound for 24 hrs under dark condition and measured after 48 hrs by SRB assay; type: functional, cell-based; conditions: A549, light or radiation study
How it was run: (§3)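 Dark control plate processed the same way: cells (A549 2000, AGS 2500, T24 1500 per well) in Opti-MEM with 2.4% FCS, dosed at 25.0−0.3 μM 24 h after seeding. Medium renewed after 24 h, then 48 h further at 37 °C, 5% CO2 without light. SRB read-out at 540 nm after TCA fixation. EC50 with 95% CI from variable-slope fit.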

A549 [4] = experiment: Photo index, ratio of EC50 for human A549 cells killed in the absence of light to EC50 for human A549 cells killed after irradiation; type: functional
How it was run: (§4)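 SRB assay: cells seeded in Opti-MEM with 2.4% FCS, treated 24 h later with 0.3–25.0 μM, medium replaced after 24 h. Duplicate plates were irradiated with blue light (468 nm, 9.3 J/cm²) or green light (519 nm, 30.0 J/cm²), or kept dark, then held 48 h at 37 °C, 5% CO₂. EC50 from Hill fit; photoindex = EC50 dark / EC50 irradiated.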

AGS [5] = experiment: Phototoxicity against human AGS cells assessed as reduction in cell growth preincubated with compound for 24 hrs followed by blue light irradiation at 468 nm for 7 mins 30 sec and measured after 48 hrs by SRB assay; type: functional, cell-based; conditions: light or radiation study; how it was run: as §1
AGS [6] = experiment: Phototoxicity against human AGS cells assessed as reduction in cell growth preincubated with compound for 24 hrs followed by green light irradiation at 519 nm for 22 mins 23 sec and measured after 48 hrs by SRB assay; type: functional, cell-based; conditions: light or radiation study; how it was run: as §2
AGS [7] = experiment: Phototoxicity against human AGS cells assessed as reduction in cell growth preincubated with compound for 24 hrs under dark condition and measured after 48 hrs by SRB assay; type: functional, cell-based; conditions: light or radiation study; how it was run: as §3
T-24 [8] = experiment: Phototoxicity against human T24 cells assessed as reduction in cell growth preincubated with compound for 24 hrs followed by blue light irradiation at 468 nm for 7 mins 30 sec and measured after 48 hrs by SRB assay; type: functional, cell-based; conditions: T-24, light or radiation study; how it was run: as §1
T-24 [9] = experiment: Phototoxicity against human T24 cells assessed as reduction in cell growth preincubated with compound for 24 hrs followed by green light irradiation at 519 nm for 22 mins 23 sec and measured after 48 hrs by SRB assay; type: functional, cell-based; conditions: T-24, light or radiation study; how it was run: as §2
T-24 [10] = experiment: Phototoxicity against human T24 cells assessed as reduction in cell growth preincubated with compound for 24 hrs under dark condition and measured after 48 hrs by SRB assay; type: functional, cell-based; conditions: T-24, light or radiation study; how it was run: as §3
T-24 [11] = experiment: Photo index, ratio of EC50 for human T24 cells killed in the absence of light to EC50 for human T24 cells killed after irradiation; type: functional; how it was run: as §4
Staphylococcus aureus [12] = experiment: Antibacterial activity against Staphylococcus aureus DSM1104 assessed as reduction in microbial growth preincubated for 60 mins under dark condition and measured after 20 to 24 hrs at room temperature by muller hinton broth based dilution assay; type: functional; conditions: time 20-24 hrs
How it was run: (§5)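 Bacteria grown overnight at 37 °C for 15−18 h in the dark, then set to 0.5 McFarland (read at 600 nm) and diluted 1:50 in Müller-Hinton broth to (2–8) × 10⁵ CFU/mL. Dark plate held at room temperature, then incubated at 37 °C. After 20−24 h, turbidity was read against the untreated growth control, with blanks subtracted. Compounds tested at ≥10 concentrations in biological triplicate.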

Escherichia coli [13] = experiment: Antibacterial activity against Escherichia coli DSM1103 assessed as reduction in microbial growth preincubated for 60 mins under dark condition followed by 428 nm light irradiation and measured after 20 to 24 hrs by muller hinton broth based dilution assay; type: functional; conditions: DSM1103, light or radiation study, time 21-25 hrs
How it was run: (§6)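 PhotoMIC (modified EUCAST broth microdilution): 0.5 McFarland suspensions diluted 1:50 in Mueller-Hinton broth (bacteria, 2–8 × 10⁵ CFU/mL) or 1:10 in double-strength RPMI-1640 (yeast, 0.5–2.5 × 10⁵ CFU/mL); ≥10 concentrations, biological triplicates; 60 min dark preincubation, then 30 J/cm² irradiation or dark duplicate plate; 37 °C, 20–24 h; turbidity versus growth control, blanks subtracted.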

Staphylococcus aureus [14] = experiment: Antibacterial activity against Staphylococcus aureus DSM1104 assessed as reduction in microbial growth preincubated for 60 mins under dark condition followed by 428 nm light irradiation and measured after 20 to 24 hrs by muller hinton broth based dilution assay; type: functional; conditions: DSM1104, light or radiation study, time 21-25 hrs; how it was run: as §6
Staphylococcus aureus [15] = experiment: Antibacterial activity against Staphylococcus aureus DSM1104 assessed as reduction in microbial growth preincubated for 60 mins under dark condition followed by 478 nm light irradiation and measured after 20 to 24 hrs by muller hinton broth based dilution assay; type: functional; conditions: DSM1104, light or radiation study, time 21-25 hrs; how it was run: as §6
Staphylococcus aureus [16] = experiment: Antibacterial activity against Staphylococcus aureus DSM1104 assessed as reduction in microbial growth preincubated for 60 mins under dark condition followed by 530 nm light irradiation and measured after 20 to 24 hrs by muller hinton broth based dilution assay; type: functional; conditions: DSM1104, light or radiation study, time 21-25 hrs; how it was run: as §6
Candida albicans [17] = experiment: Antifungal activity against Candida albicans 501670 assessed as reduction in microbial growth preincubated for 60 mins under dark condition and measured after 20 to 24 hrs at room temperature by RPMI-1640 based dilution assay
Candida albicans [18] = experiment: Antifungal activity against Candida albicans 501670 assessed as reduction in microbial growth preincubated for 60 mins under dark condition followed by 428 nm light irradiation and measured after 20 to 24 hrs by RPMI-1640 based dilution assay; conditions: Candida albicans, 501670, light or radiation study
Candida albicans [19] = experiment: Antifungal activity against Candida albicans 501670 assessed as reduction in microbial growth preincubated for 60 mins under dark condition followed by 478 nm light irradiation and measured after 20 to 24 hrs by RPMI-1640 based dilution assay; conditions: Candida albicans, 501670, light or radiation study
Candida albicans [20] = experiment: Antifungal activity against Candida albicans 501670 assessed as reduction in microbial growth preincubated for 60 mins under dark condition followed by 530 nm light irradiation and measured after 20 to 24 hrs by RPMI-1640 based dilution assay; conditions: Candida albicans, 501670, light or radiation study
Candida albicans [21] = experiment: Antifungal activity against Candida albicans 501670 assessed as reduction in microbial growth preincubated for 60 mins under dark condition followed by 428 to 530 nm light irradiation and measured after 20 to 24 hrs by muller hinton broth based dilution assay; type: functional; conditions: Candida albicans, 501670, light or radiation study; in the assay text read “RPMI-1640” for “muller hinton broth”; time 21-25 hrs
How it was run: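 Yeast set to 0.5 McFarland (530 nm), diluted 1:10 in double-strength RPMI-1640 to (0.5−2.5) × 10⁵ CFU/mL. Irradiated at H = 30 J/cm² after 60 min dark preincubation, then kept dark at 37 °C for 20−24 h. Growth inhibition by turbidity versus growth control, blanks subtracted. ≥10 concentrations in biological triplicate.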

Escherichia coli [22] = experiment: Antibacterial activity against Escherichia coli DSM1103 assessed as reduction in microbial growth preincubated for 60 mins under dark condition and measured after 20 to 24 hrs at room temperature by muller hinton broth based dilution assay; type: functional; conditions: time 20-24 hrs; how it was run: as §5
Escherichia coli [23] = experiment: Antibacterial activity against Escherichia coli DSM1103 assessed as reduction in microbial growth preincubated for 60 mins under dark condition followed by 428 to 530 nm light irradiation and measured after 20 to 24 hrs by muller hinton broth based dilution assay; type: functional; conditions: DSM1103, light or radiation study, time 21-25 hrs
How it was run: (§7)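 Bacterial inoculum set to 0.5 McFarland (600 nm) and diluted 1:50 in Müller-Hinton broth to (2–8) × 10⁵ CFU/mL. After 60 min dark preincubation the plate received H = 30 J/cm² from LED panels (468±27, 519±33, 478±22 or 523±33 nm). Incubated at 37 °C in the dark for 20−24 h. Turbidity read against growth control, blanks subtracted. ≥10 concentrations, biological triplicate.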

Staphylococcus aureus [24] = experiment: Antibacterial activity against Staphylococcus aureus DSM1104 assessed as reduction in microbial growth preincubated for 60 mins under dark condition followed by 428 to 530 nm light irradiation and measured after 20 to 24 hrs by muller hinton broth based dilution assay; type: functional; conditions: DSM1104, light or radiation study, time 21-25 hrs; how it was run: as §7

Row | MIC (Staphylococcus aureus [12]) [µM] | MIC (Candida albicans [17]) [µM] | MIC (Candida albicans [21]) [µM] | MIC (Escherichia coli [22]) [µM] | MIC (Escherichia coli [23]) [µM] | MIC (Staphylococcus aureus [24]) [µM] | SMILES | EC50 (A549 [1]) [µM] | EC50 (A549 [2]) [µM] | EC50 (A549 [3]) [µM] | EC50 (AGS [5]) [µM] | EC50 (AGS [6]) [µM] | EC50 (AGS [7]) [µM] | EC50 (T-24 [8]) [µM] | EC50 (T-24 [9]) [µM] | EC50 (T-24 [10]) [µM] | further results
1 | > 79 | > 79 | – | – | – | – | COc1c(O)c(O)c2c(c1O)C(=O)c1cc(C)cc(O)c1C2=O | > 25 | 16.2 | > 25 | > 25 | > 25 | > 25 | > 25 | 11.6 | 24.7 | Ratio EC50 (A549 [4]): >1.5; Ratio EC50 (T-24 [11]): 2.1; MIC (Escherichia coli [13]): > 79 µM; MIC (Staphylococcus aureus [14]): 39.5 µM; MIC (Staphylococcus aureus [15]): 4.74 µM; MIC (Staphylococcus aureus [16]): 2.37 µM; MIC (Candida albicans [18]): 39.5 µM; MIC (Candida albicans [19]): 19.7 µM; MIC (Candida albicans [20]): 39.5 µM
2 | > 115 | > 115 | > 115 | > 115 | > 115 | > 115 | Cc1cc(O[C@@H]2O[C@H](CO)[C@@H](O)[C@H](O)[C@H]2O)c2c(c1)C(=O)c1cc(O)cc(O)c1C2=O | > 25 | – | > 25 | > 25 | – | > 25 | > 25 | – | > 25 | –
3 | > 84 | > 84 | > 84 | > 84 | > 84 | > 84 | Cc1cc(O[C@@H]2O[C@H](CO)[C@@H](O)[C@H](O)[C@H]2O)c2c(c1)C(=O)c1cc(O[C@@H]3O[C@H](CO)[C@@H](O)[C@H](O)[C@H]3O)cc(O)c1C2=O | > 25 | – | > 25 | > 25 | – | > 25 | > 25 | – | > 25 | –
4 | > 105 | > 105 | > 105 | > 105 | > 105 | > 105 | COc1c(O)c(O)c2c(c1O)C(=O)c1cc(C)cc(O[C@@H]3O[C@H](CO)[C@@H](O)[C@H](O)[C@H]3O)c1C2=O | > 25 | > 25 | > 25 | > 25 | > 25 | > 25 | > 25 | > 25 | > 25 | –
